In brackets after ≈: the same amount, converted by molar mass.

Data set [1] addresses T1, Tumour suppressor p53/oncoprotein Mdm2 (Homo sapiens, UniProt Q00987). Kind of data set: Inhibition of human recombinant His-tagged MDM2 (1 to 118 residues) interaction with FAM-tagged p53-based peptide (unknown origin) incubated for 15 mins by fluorescence polarization assay. The class given is protein assay.
Data set [2] in a line: Antiproliferative activity against human SJSA1 cells expressing wild type p53 after 72 hrs by CellTitre-Glo assay. The note with it: SJSA-1, 72 h.
Data set [3] is described as follows: AUC in mouse at 20 mg/kg, po or 2 mg/kg, iv. The class given is ADME, organism-based. The settings on record: in vivo.
Data set [4] can be described thus: Oral bioavailability in mouse at 20 mg/kg. The settings on record: in vivo. Format: ADME, organism-based.
Data set [5] can be described thus: Permeability from apical to basolateral side in human Caco2 cells. Format: ADME, cell-based. The settings on record: Caco-2, read-out: permeability.
Data set [6] in a line: Intrinsic clearance in human liver microsomes. Format: ADME. The note with it: read-out: CLH.
The next data set has as its system Mus musculus. Kind of data set: Dose normalized AUC (0 to 24 hrs) in mouse at 1 mg/kg, po administered as single dose. The note with it: in vivo. The class given is ADME, organism-based. The method in brief:
(§1)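 Single oral dose of 1 mg/kg. Vehicle was 20% HPBCD for mouse and 0.4% HPMC for dog and monkey. Plasma AUC over 0–24 h, dose-normalized, reported in μM·h.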

A further data set has as its system A549. Kind of data set: Antitumor activity against human A549 cells xenografted in nude mouse assessed as tumor growth inhibition at 20 mg/kg, ip once weekly for 30 days relative to control. Format: functional. The note with it: 720 h, read-out: TGI. In short, it runs like this:
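Mice bearing A549 NSCLC xenografts. The test agent was given orally, either daily or intermittently (daily for 3 days, then 4 days off). Paclitaxel was given at 20 mg/kg ip weekly, alone or in combination. Read-out was tumor growth inhibition.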

Data set [7] can be described thus: Antiproliferative activity against human HCT116 cells expressing wild type p53 after 72 hrs by CellTitre-Glo assay. The class given is functional, cell-based. The settings on record: HCT-116, 72 h. The method in brief: (§2)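 Cancer cell lines of known p53 coding-region status (checked by direct sequencing) were exposed to the compound for 72 h. Viability was read with CellTiter-Glo, and the IC50 was taken from these readings.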

For a further data set, the system named is SK-UT-1. Kind of data set: Antiproliferative activity against human SK-UT-1 cells harboring mutant p53 after 72 hrs by CellTitre-Glo assay. Format: functional, cell-based. The note with it: SK-UT-1, 72 h. The method in brief:
as §2

The nature of data set [8]: Antiproliferative activity against p53 null human H1299 cells after 72 hrs by CellTitre-Glo assay. Format: functional, cell-based. The settings on record: NCI-H1299, 72 h. The method in brief: as §2
The target in data set [9] is T1, Tumour suppressor p53/oncoprotein Mdm2. Description: Inhibition of MDM2/p53 interaction in human HCT116 cells assessed as activation of p53 transcription by luciferase reporter gene assay. Format: cell-based, HCT-116. The method in brief:
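p53 transcriptional activation measured in HCT116 cells with a p53 response element–driven luciferase reporter (P53RE-Luc).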

In another data set the test system is SJSA-1. Description: Induction of apoptosis in human SJSA1 cells assessed as caspase 3/7 activation. Format: functional, cell-based.
Data set [10] is described as follows: Solubility of compound in pH 7.4 phosphate buffer. Format: physicochemical.
In the next data set the test system is Canis familiaris. Kind of data set: Dose normalized AUC (0 to 24 hrs) in dog at 1 mg/kg, po administered as single dose. The settings on record: in vivo. The class given is ADME, organism-based, Canis lupus familiaris. The method in brief: as §1
The subject of another data set is Rhesus monkey. Kind of data set: Dose normalized AUC (0 to 24 hrs) in monkey at 1 mg/kg, po administered as single dose. The settings on record: in vivo. The class given is ADME, organism-based, Macaca mulatta. The method in brief: as §1
A further data set has as its system A2780. Description: Antitumor activity against human A2780 cells xenografted in nude mouse harboring wild type p53 assessed as tumor growth inhibition at 40 mg/kg, ip once weekly for 15 days relative to control. The note with it: 360 h, read-out: TGI.

T1 sequence (P04637 whole entry, the tested form may be a part): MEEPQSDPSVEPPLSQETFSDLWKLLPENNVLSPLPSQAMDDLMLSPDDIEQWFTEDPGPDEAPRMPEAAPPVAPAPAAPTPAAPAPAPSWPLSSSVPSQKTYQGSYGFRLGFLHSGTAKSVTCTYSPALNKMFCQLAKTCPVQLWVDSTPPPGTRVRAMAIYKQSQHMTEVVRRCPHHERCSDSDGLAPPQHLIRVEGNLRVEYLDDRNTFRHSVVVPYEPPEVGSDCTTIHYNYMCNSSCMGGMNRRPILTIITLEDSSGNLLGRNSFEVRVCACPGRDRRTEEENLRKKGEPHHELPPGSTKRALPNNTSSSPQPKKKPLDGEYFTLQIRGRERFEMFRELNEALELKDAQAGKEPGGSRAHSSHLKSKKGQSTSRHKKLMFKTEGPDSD
T1 sequence (Q00987 whole entry, the tested form may be a part): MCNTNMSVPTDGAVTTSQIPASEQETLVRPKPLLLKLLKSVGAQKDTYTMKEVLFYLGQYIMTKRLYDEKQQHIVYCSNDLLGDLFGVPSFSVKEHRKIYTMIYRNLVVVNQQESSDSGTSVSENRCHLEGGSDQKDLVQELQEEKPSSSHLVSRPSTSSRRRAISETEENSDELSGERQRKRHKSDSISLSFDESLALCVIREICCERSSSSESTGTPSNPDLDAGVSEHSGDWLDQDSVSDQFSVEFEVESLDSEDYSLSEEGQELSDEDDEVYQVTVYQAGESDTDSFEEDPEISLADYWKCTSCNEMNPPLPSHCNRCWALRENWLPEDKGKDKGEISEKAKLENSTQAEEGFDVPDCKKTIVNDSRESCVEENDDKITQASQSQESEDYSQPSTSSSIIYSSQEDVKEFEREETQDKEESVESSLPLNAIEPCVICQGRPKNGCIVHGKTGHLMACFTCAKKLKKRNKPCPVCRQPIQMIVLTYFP

On to `CCC[C@H]1N(C(=O)c2cnccc2C(F)(F)F)CCC[C@@]1(Oc1cc(C(F)(F)F)sc1C)C(=O)N1CCN(c2ccccc2OCCO)CC1`, for which the IC50 in data set [1] turned out to be 470 nM.

In the case of `CCC[C@H]1N(C(=O)c2cnccc2C(F)(F)F)CCC[C@@]1(Oc1csc(C(F)(F)F)c1)C(=O)N1CCN(c2ccccc2OC(C)(C)C(=O)O)CC1`, the IC50 amounted to 11 nM in [1] and 80 nM in data set [2].

Consider `CCC[C@H]1N(C(=O)c2cnccc2C(F)(F)F)CCC[C@@]1(Oc1csc(C(F)(F)F)c1)C(=O)N1CCN(c2ccccc2OCC(C)(C)C(=O)O)CC1`, for which the IC50 in [1] was 4 nM; in data set [2], 260 nM.

As for `CCC[C@@H]1N(C(=O)c2cnccc2C(F)(F)F)CCC[C@]1(Oc1nc(C(F)(F)F)cs1)C(=O)N1CCN(c2ccccc2OCCO)CC1` (racemic), the IC50 in data set [1] came to 1100 nM.

Turning to `CCC[C@H]1N(C(=O)c2cnccc2C(F)(F)F)CCC[C@@]1(Oc1cc(I)cs1)C(=O)N1CCN(c2ccccc2OCCO)CC1` (racemic), in data set [1], the IC50 worked out at 90 nM.

Consider `CCC[C@H]1N(C(=O)c2cnccc2C(F)(F)F)CCC[C@@]1(Oc1csc(C(F)(F)F)c1)C(=O)N1CCN(c2ccccc2OCCCCC(=O)O)CC1`, for which the IC50 in [1] is 7 nM; in data set [2], 170 nM.

`CCC[C@@H]1N(C(=O)c2cnccc2C(F)(F)F)CCC[C@]1(Oc1ccc(C(F)(F)F)cc1)C(=O)N1CCN(c2ccccc2OCCO)CC1` (single isomer, unassigned) yielded an AUC in [3] of 8.7 µM·h. The same molecule had a bioavailability in data set [4] of 92%. The figures for the IC50 in [1] and in data set [2] were 40 nM and 460 nM, respectively. For the same molecule, in data set [5], the Papp A→B stood at 9.9 ×10⁻⁶ cm/s. In [6], the CLint scaled is 23 mL/min/kg. The AUC/dose with Mus musculus was determined as 1.2 µM·h.

On to `CCC[C@H]1N(C(=O)c2cnccc2C(F)(F)F)CCC[C@@]1(Oc1csc(C(F)(F)F)c1C)C(=O)N1CCN(c2ccccc2OCCO)CC1`, for which the IC50 in data set [1] amounted to 58 nM.

Regarding `CCC[C@@H]1N(C(=O)c2cnccc2C(F)(F)F)CCC[C@]1(Oc1csc(C(F)(F)F)c1)C(=O)N1CCN(c2ccccc2OCC2(CC(=O)O)CC2)CC1` (single isomer, unassigned), the IC50 in data set [1] worked out at 33 nM.

For `CCC[C@H]1N(C(=O)c2cnccc2C(F)(F)F)CCC[C@@]1(Oc1cccs1)C(=O)N1CCN(c2ccccc2OCCO)CC1` (racemic), the IC50 in [1] is 2900 nM.

For the molecule `CCC[C@@H]1N(C(=O)c2cnccc2C(F)(F)F)CCC[C@]1(Oc1csc(C(F)(F)F)c1)C(=O)N1CCN(c2ccccc2OCCC(C)(C)C(=O)O)CC1` (single isomer, unassigned), the IC50 was 10 nM in data set [1] and 280 nM in data set [2].

Take `COc1ccc(C2=N[C@@H](c3ccc(Cl)cc3)[C@@H](c3ccc(Cl)cc3)N2C(=O)N2CCNC(=O)C2)c(OC(C)C)c1` [NUTLIN-3]: half-maximal inhibition in data set [2] (IC50) was put at 1900 nM.

As for `CC(=O)O[C@H]1C(=O)[C@@]2(C)[C@H]([C@H](OC(=O)c3ccccc3)[C@]3(O)C[C@H](OC(=O)[C@H](O)[C@@H](NC(=O)c4ccccc4)c4ccccc4)C(C)=C1C3(C)C)[C@]1(OC(C)=O)CO[C@@H]1C[C@@H]2O` [PACLITAXEL], the inhibition in vivo at 20 mg/kg with A549 worked out at 54%.

Regarding `CCC[C@@H]1N(C(=O)c2cnccc2C(F)(F)F)CCC[C@]1(Oc1cc(C(F)(F)F)n(C)n1)C(=O)N1CCN(c2ccccc2OCCO)CC1` (racemic), in data set [1], the IC50 came out at 6300 nM.

Turning to `CCC[C@H]1N(C(=O)c2cnccc2C(F)(F)F)CCC[C@@]1(Oc1csc(C(F)(F)F)c1Cl)C(=O)N1CCN(c2ccccc2OCCO)CC1`, the IC50 in data set [1] was 130 nM.

Turning to `CCC[C@@H]1N(C(=O)c2cnccc2C(F)(F)F)CCC[C@]1(Oc1csc(C(F)(F)F)c1)C(=O)N1CCN(c2ccccc2OCCO)CC1` (single isomer, unassigned), the IC50 in data set [1] is 15 nM; in data set [2] it was 180 nM; in data set [7], 390 nM; with SK-UT-1, above 17 µM; in data set [8] it was above 17 µM; with SJSA-1, 300 nM. The EC50 in [9] amounted to 400 nM. In data set [10], the concentration in solution (solubility) came to 10 µM (≈ 7.15 µg/mL). In addition, the CLint scaled in data set [6] was determined as 14 mL/min/kg. For the same molecule, the AUC/dose with Mus musculus was 2 µM·h; in the data set on Canis familiaris, 0.2 µM·h; with Rhesus monkey, 0.3 µM·h.

With `C=CC[C@H]1N(C(=O)c2cnccc2C(F)(F)F)CCC[C@@]1(Oc1cc(C2CC2)cs1)C(=O)N1CCN(c2ccccc2OCCCC(=O)O)CC1`, the IC50 in data set [1] was determined as 3500 nM.

On to `CCC[C@@H]1N(C(=O)c2cnccc2C(F)(F)F)CCC[C@]1(Oc1csc(C(F)(F)C(F)(F)F)c1)C(=O)N1CCN(c2ccccc2OCCO)CC1` (single isomer, unassigned), for which the IC50 came to 25 nM in data set [1] and 1100 nM in data set [2].

As to `CCC[C@H]1N(C(=O)c2cnccc2C(F)(F)F)CCC[C@@]1(Oc1csc(C(F)(F)F)c1)C(=O)N1CCN(c2ccccc2OC(C)(C)CO)CC1`, the IC50 in [1] was 25 nM; in data set [2] it was 1100 nM.

In the case of `CCC[C@@H]1N(C(=O)c2cnccc2C(F)(F)F)CCC[C@]1(Oc1csc(C(F)(F)F)c1)C(=O)N1CCN(c2ccccc2OCC(=O)NC)CC1` (single isomer, unassigned), the IC50 in [1] is 4 nM; in [2], 110 nM; in [7], 470 nM; in the data set with SK-UT-1 it was above 10 µM; in data set [8], above 17 µM; in the data set with SJSA-1, 300 nM. Moreover, in [9], the EC50 was determined as 400 nM. Besides, the Papp A→B in [5] amounted to 18.1 ×10⁻⁶ cm/s. The solubility in data set [10] was determined as 12 µM (≈ 8.9 µg/mL). Further, in data set [6], the CLint scaled is 13 mL/min/kg. Also, the AUC/dose amounted to 2 µM·h in the data set with Mus musculus, 0.2 µM·h in the data set on Canis familiaris and 0.3 µM·h in the data set with Rhesus monkey.

On to `COc1ccccc1N1CCN(C(=O)C2(Oc3ccc(C(F)(F)F)cc3)CCCN(C(=O)c3cnccc3C(F)(F)F)C2)CC1` (stereo not given), for which the IC50 in [2] worked out at 5500 nM.

For the molecule `COCCOc1ccccc1N1CCN(C(=O)[C@]2(Oc3ccc(C(F)(F)F)cc3)CCCN(C(=O)c3cnccc3C(F)(F)F)[C@@H]2CCO)CC1`, in [2], the IC50 is 530 nM.

For the molecule `CC(=O)O[C@@]12CO[C@@H]1C[C@H](O)[C@@]1(C)C(=O)[C@H](O)C3=C(C)[C@@H](OC(=O)[C@H](O)[C@@H](NC(=O)OC(C)(C)C)c4ccccc4)C[C@@](O)([C@@H](OC(=O)c4ccccc4)[C@H]21)C3(C)C` [DOCETAXEL ANHYDROUS], in the data set on A2780, the inhibition in vivo at 40 mg/kg was found to be 53%.

Regarding `CCC[C@H]1N(C(=O)c2cnccc2C(F)(F)F)CCC[C@@]1(Oc1csc(C(F)(F)F)c1)C(=O)N1CCN(c2ccccc2OCC(=O)O)CC1`, the figures for the IC50 in [1] and in [2] were 2 nM and 1100 nM, respectively. Besides, the Papp A→B in data set [5] came to 0.7 ×10⁻⁶ cm/s. In the data set with Mus musculus, this molecule had an AUC/dose of 0.02 µM·h.

Take `CCC[C@@H]1N(C(=O)c2cnccc2C(F)(F)F)CCC[C@]1(Oc1cc(C(F)(F)F)cs1)C(=O)N1CCN(c2ccccc2OCCO)CC1` (racemic): in data set [1], the IC50 turned out to be 170 nM.

For `CCC[C@H]1N(C(=O)c2cnccc2C(F)(F)F)CCC[C@@]1(Oc1csc(C(F)(F)F)c1)C(=O)N1CCN(c2ccccc2OCC(C)(C)O)CC1`, the IC50 stood at 23 nM in [1] and 600 nM in [2].

The values are drawn from ChEMBL document CHEMBL3804796, “Discovery of Novel 3,3-Disubstituted Piperidines as Orally Bioavailable, Potent, and Efficacious HDM2-p53 Inhibitors” (ACS Med Chem Lett, 2016).
